Source: ChEMBL document CHEMBL4376901, “Azo-PROTAC: Novel Light-Controlled Small-Molecule Tool for Protein Knockdown” (J Med Chem, 2020)
Each block holds one compound with its values, some of them ahead of it. Active and inactive are the calls of the source. The rule behind the calls is not given here.

Key:
[1] = target: T1, Protein cereblon/Tyrosine-protein kinase ABL1/Breakpoint cluster region protein (Homo sapiens) (UniProt P00519+P11274+Q96SW2); assay: Protac activity at CRBN/BCR-ABL in human K562 cells assessed as reduction in BCR-ABL protein levels at 50 to 250 nM incubated for 24 hrs by Western blot analysis; format: cell-based
Procedure, shortened: (§1)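 K562 cells were exposed for 24 h to a concentration gradient of the trans or cis form. BCR-ABL and ABL protein levels were assessed by Western blot in a dose-effect design.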

[2] = target: T2, Protein cereblon/Tyrosine-protein kinase ABL1 (Homo sapiens) (UniProt P00519+Q96SW2); assay: Protac activity at CRBN/ABL in human K562 cells assessed as reduction in ABL protein levels at 50 to 250 nM incubated for 24 hrs by Western blot analysis; format: cell-based; procedure, shortened: as §1
[3] = target: T2, Protein cereblon/Tyrosine-protein kinase ABL1 (Homo sapiens); assay: Protac activity at CRBN/ABL in human K562 cells assessed as reduction in ABL protein levels at 100 nM incubated for 24 hrs by Western blot analysis
[4] = target: T1, Protein cereblon/Tyrosine-protein kinase ABL1/Breakpoint cluster region protein (Homo sapiens); assay: Protac activity at CRBN/BCR-ABL in human K562 cells assessed as reduction in BCR-ABL protein levels at 100 nM incubated for 24 hrs by Western blot analysis
[5] = target: T1, Protein cereblon/Tyrosine-protein kinase ABL1/Breakpoint cluster region protein (Homo sapiens); assay: Protac activity at CRBN/BCR-ABL in human K562 cells assessed as reduction in BCR-ABL protein levels at 250 nM incubated for 32 hrs by Western blot analysis; format: cell-based; parameters: scale not given: the % may be the effect or the level left
Procedure, shortened: (§2)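 Time-course in K562 cells at a fixed 250 nM PROTAC, run separately with the trans and cis forms. Cells were harvested at several time points. BCR-ABL and ABL protein levels were read by Western blot.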

[6] = target: T2, Protein cereblon/Tyrosine-protein kinase ABL1 (Homo sapiens); assay: Protac activity at CRBN/ABL in human K562 cells assessed as reduction in ABL protein levels at 250 nM incubated for 32 hrs by Western blot analysis; format: cell-based; parameters: scale not given: the % may be the effect or the level left; procedure, shortened: as §2
[7] = target: T1, Protein cereblon/Tyrosine-protein kinase ABL1/Breakpoint cluster region protein (Homo sapiens); assay: Protac activity at CRBN/BCR-ABL in human K562 cells assessed as reduction in BCR-ABL protein levels incubated for 24 hrs followed by exposure to white light up to 24 hrs hrs by Western blot analysis; format: cell-based
Procedure, shortened: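 Cells were preincubated with the cis form while shielded from light, then moved to fresh medium and exposed to visible light. BCR-ABL was followed over time by Western blot.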

[8] = target: T2, Protein cereblon/Tyrosine-protein kinase ABL1 (Homo sapiens); assay: Protac activity at CRBN/ABL in human K562 cells assessed as reduction in ABL protein levels incubated for 24 hrs followed by exposure to white light up to 24 hrs by Western blot analysis; format: cell-based
[9] = target: T2, Protein cereblon/Tyrosine-protein kinase ABL1 (Homo sapiens); assay: Protac activity at CRBN/ABL in human K562 cells assessed as reduction in ABL protein levels at 500 nM incubated for 24 hrs by Western blot analysis
[10] = target: T1, Protein cereblon/Tyrosine-protein kinase ABL1/Breakpoint cluster region protein (Homo sapiens); assay: Protac activity at CRBN/BCR-ABL in human K562 cells assessed as reduction in BCR-ABL protein levels at 500 nM incubated for 24 hrs by Western blot analysis
[11] = Drug metabolism assessed as photoisomerization to cis-isomer after exposure to UV-C light and measured after 1 hr by UV-visible absorption spectra analysis
[12] = Drug metabolism assessed as photoisomerization to cis-isomer after exposure to white light light up to 240 mins by UV-visible absorption spectra analysis
[13] = Half life for spontaneous thermal relaxation under dark condition at 25 degC; format: physicochemical
[14] = Stability in presence of 20 mM of GSH reduced in DMSO/PBS buffer (1:1) solution incubated for 48 hrs; format: physicochemical
[15] = test system: K562; assay: Antiproliferative activity against human K562 cells assessed as inhibition of cell proliferation incubated for 48 hrs by CCK8 assay; format: functional, cell-based; conditions: K562, 48 h
[16] = test system: K562; assay: Cytotoxicity against human K562 cells assessed as inhibition of cell viability incubated for 48 hrs by Cell-titer-Glo luminescent cell viability assay; format: functional, cell-based; conditions: K562, 48 h
[17] = test system: A549; assay: Cytotoxicity against human A549 cells assessed as inhibition of cell viability incubated for 48 hrs by Cell-titer-Glo luminescent cell viability assay; format: functional, cell-based
[18] = test system: HCT-116; assay: Cytotoxicity against human HCT116 cells assessed as inhibition of cell viability incubated for 48 hrs by Cell-titer-Glo luminescent cell viability assay; format: functional, cell-based
[19] = test system: MCF7; assay: Cytotoxicity against human MCF7 cells assessed as inhibition of cell viability incubated for 48 hrs by Cell-titer-Glo luminescent cell viability assay; format: functional, cell-based
[20] = target: T1, Protein cereblon/Tyrosine-protein kinase ABL1/Breakpoint cluster region protein (Homo sapiens); assay: Protac activity at CRBN/BCR-ABL in human K562 cells assessed as reduction in BCR-ABL protein levels pre-treated with ABL inhibitor dasatinib followed by compound addition at 250 nM incubated for 24 hrs by Western blot analysis; format: cell-based
[21] = target: T2, Protein cereblon/Tyrosine-protein kinase ABL1 (Homo sapiens); assay: Protac activity at CRBN/ABL in human K562 cells assessed as reduction in ABL protein levels pre-treated with ABL inhibitor dasatinib followed by compound addition at 250 nM incubated for 24 hrs by Western blot analysis; format: cell-based
[22] = target: T1, Protein cereblon/Tyrosine-protein kinase ABL1/Breakpoint cluster region protein (Homo sapiens); assay: Protac activity at CRBN/BCR-ABL in human K562 cells assessed as reduction in BCR-ABL protein levels pre-treated with lenalidomide followed by compound addition at 250 nM incubated for 24 hrs by Western blot analysis; format: cell-based
[23] = target: T2, Protein cereblon/Tyrosine-protein kinase ABL1 (Homo sapiens); assay: Protac activity at CRBN/ABL in human K562 cells assessed as reduction in ABL protein levels pre-treated with lenalidomide followed by compound addition at 250 nM incubated for 24 hrs by Western blot analysis; format: cell-based
[24] = target: T1, Protein cereblon/Tyrosine-protein kinase ABL1/Breakpoint cluster region protein (Homo sapiens); assay: Protac activity at CRBN/BCR-ABL in human K562 cells assessed as reduction in BCR-ABL protein levels pre-treated with NEDD8-activating enzyme (NAE) inhibitor MLN4924 followed by compound addition at 250 nM incubated for 24 hrs by Western blot analysis; format: cell-based
[25] = target: T2, Protein cereblon/Tyrosine-protein kinase ABL1 (Homo sapiens); assay: Protac activity at CRBN/ABL in human K562 cells assessed as reduction in ABL protein levels pre-treated with NEDD8-activating enzyme (NAE) inhibitor MLN4924 followed by compound addition at 250 nM incubated for 24 hrs by Western blot analysis; format: cell-based
[26] = target: T1, Protein cereblon/Tyrosine-protein kinase ABL1/Breakpoint cluster region protein (Homo sapiens); assay: Protac activity at CRBN/BCR-ABL in human K562 cells assessed as reduction in BCR-ABL protein levels at 250 nM incubated for 4 hrs by Western blot analysis; format: cell-based; conditions: in the assay text read “10 hrs” for “4 hrs”; procedure, shortened: as §2
[27] = target: T2, Protein cereblon/Tyrosine-protein kinase ABL1 (Homo sapiens); assay: Protac activity at CRBN/ABL in human K562 cells assessed as reduction in ABL protein levels at 250 nM incubated for 4 hrs by Western blot analysis; format: cell-based; procedure, shortened: as §2
[28] = target: T1, Protein cereblon/Tyrosine-protein kinase ABL1/Breakpoint cluster region protein (Homo sapiens); assay: Protac activity at CRBN/BCR-ABL in human K562 cells assessed as reduction in BCR-ABL protein levels at 250 nM incubated for 10 hrs by Western blot analysis; format: cell-based; procedure, shortened: as §2
[29] = target: T2, Protein cereblon/Tyrosine-protein kinase ABL1 (Homo sapiens); assay: Protac activity at CRBN/ABL in human K562 cells assessed as reduction in ABL protein levels at 250 nM incubated for 10 hrs by Western blot analysis; format: cell-based; procedure, shortened: as §2
[30] = test system: K562; assay: Effect on ABL gene expression in human K562 cells at 50 to 500 nM incubated for 36 hrs by RT-qPCR analysis; format: ADME, cell-based; conditions: k562, 36 h, 0.5 µM
[31] = target: T1, Protein cereblon/Tyrosine-protein kinase ABL1/Breakpoint cluster region protein (Homo sapiens); assay: Protac activity at CRBN/BCR-ABL in human K562 cells assessed as reduction in BCR-ABL protein levels incubated for 24 hrs followed by exposure to UV-C light every 4 hrs by Western blot analysis; format: cell-based
Procedure, shortened: (§3)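 K562 cells were treated with the trans form for 24 h, then moved to fresh medium and split into two groups. One group was exposed to UV-C light every 4 h and harvested. The control group was harvested without irradiation at 0, 4, 8, 12, 16 and 24 h. Proteins were read by Western blot.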

[32] = target: T2, Protein cereblon/Tyrosine-protein kinase ABL1 (Homo sapiens); assay: Protac activity at CRBN/ABL in human K562 cells assessed as reduction in ABL protein levels incubated for 24 hrs followed by exposure to UV-C light every 4 hrs by Western blot analysis; format: cell-based; procedure, shortened: as §3
[33] = target: T2, Protein cereblon/Tyrosine-protein kinase ABL1 (Homo sapiens); assay: Protac activity at CRBN/ABL in human K562 cells assessed as reduction in ABL protein levels incubated for 24 hrs by Western blot analysis
[34] = target: T1, Protein cereblon/Tyrosine-protein kinase ABL1/Breakpoint cluster region protein (Homo sapiens); assay: Protac activity at CRBN/BCR-ABL in human K562 cells assessed as reduction in BCR-ABL protein levels incubated for 24 hrs by Western blot analysis
[35] = Drug metabolism assessed as photoisomerization to cis-isomer after exposure to UV-C light and measured up to 120 mins by UV-visible absorption spectra analysis

T2 sequence (P00519 whole entry, looked up): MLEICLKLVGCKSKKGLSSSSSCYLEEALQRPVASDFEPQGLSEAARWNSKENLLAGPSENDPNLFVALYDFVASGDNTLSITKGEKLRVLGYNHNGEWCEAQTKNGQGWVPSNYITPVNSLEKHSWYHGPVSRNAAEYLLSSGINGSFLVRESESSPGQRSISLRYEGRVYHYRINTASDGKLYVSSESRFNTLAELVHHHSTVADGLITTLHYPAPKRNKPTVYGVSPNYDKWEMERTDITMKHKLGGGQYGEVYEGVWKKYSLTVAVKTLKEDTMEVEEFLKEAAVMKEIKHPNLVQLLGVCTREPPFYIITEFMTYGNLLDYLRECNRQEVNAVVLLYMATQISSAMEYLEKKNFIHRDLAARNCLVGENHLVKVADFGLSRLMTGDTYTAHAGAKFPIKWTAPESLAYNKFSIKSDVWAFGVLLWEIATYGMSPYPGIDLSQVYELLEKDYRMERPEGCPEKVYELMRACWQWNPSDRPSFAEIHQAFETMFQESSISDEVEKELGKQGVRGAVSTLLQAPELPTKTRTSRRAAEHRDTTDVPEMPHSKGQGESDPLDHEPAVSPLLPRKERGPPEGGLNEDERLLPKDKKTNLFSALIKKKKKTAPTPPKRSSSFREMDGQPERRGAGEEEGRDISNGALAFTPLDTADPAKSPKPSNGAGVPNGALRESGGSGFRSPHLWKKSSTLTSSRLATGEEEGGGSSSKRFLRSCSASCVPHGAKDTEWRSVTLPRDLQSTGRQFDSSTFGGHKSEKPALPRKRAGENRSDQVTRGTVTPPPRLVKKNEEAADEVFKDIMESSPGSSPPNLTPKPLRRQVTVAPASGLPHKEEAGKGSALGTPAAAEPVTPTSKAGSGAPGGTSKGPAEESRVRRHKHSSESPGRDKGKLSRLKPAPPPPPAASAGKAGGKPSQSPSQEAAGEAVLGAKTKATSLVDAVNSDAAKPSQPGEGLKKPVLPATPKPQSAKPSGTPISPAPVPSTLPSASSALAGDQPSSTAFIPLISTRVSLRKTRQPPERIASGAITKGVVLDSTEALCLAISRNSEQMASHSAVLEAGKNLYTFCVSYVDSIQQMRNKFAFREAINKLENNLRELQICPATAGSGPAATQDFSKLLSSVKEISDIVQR
T2 sequence (Q96SW2 whole entry, looked up): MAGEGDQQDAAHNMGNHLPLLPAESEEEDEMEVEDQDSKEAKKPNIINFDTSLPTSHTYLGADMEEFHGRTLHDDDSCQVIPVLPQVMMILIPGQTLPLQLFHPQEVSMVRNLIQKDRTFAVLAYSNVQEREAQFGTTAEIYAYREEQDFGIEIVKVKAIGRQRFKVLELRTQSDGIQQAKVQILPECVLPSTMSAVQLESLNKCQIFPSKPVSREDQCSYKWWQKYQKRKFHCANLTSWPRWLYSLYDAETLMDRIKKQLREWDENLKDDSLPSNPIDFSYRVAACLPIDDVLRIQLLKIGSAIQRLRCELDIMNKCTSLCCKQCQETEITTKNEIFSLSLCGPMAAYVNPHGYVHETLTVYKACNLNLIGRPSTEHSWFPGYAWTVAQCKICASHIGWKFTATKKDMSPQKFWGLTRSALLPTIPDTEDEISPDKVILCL
T1 sequence (P00519 whole entry, looked up): as the sequence (P00519 whole entry, looked up) above
T1 sequence (P11274 whole entry, looked up): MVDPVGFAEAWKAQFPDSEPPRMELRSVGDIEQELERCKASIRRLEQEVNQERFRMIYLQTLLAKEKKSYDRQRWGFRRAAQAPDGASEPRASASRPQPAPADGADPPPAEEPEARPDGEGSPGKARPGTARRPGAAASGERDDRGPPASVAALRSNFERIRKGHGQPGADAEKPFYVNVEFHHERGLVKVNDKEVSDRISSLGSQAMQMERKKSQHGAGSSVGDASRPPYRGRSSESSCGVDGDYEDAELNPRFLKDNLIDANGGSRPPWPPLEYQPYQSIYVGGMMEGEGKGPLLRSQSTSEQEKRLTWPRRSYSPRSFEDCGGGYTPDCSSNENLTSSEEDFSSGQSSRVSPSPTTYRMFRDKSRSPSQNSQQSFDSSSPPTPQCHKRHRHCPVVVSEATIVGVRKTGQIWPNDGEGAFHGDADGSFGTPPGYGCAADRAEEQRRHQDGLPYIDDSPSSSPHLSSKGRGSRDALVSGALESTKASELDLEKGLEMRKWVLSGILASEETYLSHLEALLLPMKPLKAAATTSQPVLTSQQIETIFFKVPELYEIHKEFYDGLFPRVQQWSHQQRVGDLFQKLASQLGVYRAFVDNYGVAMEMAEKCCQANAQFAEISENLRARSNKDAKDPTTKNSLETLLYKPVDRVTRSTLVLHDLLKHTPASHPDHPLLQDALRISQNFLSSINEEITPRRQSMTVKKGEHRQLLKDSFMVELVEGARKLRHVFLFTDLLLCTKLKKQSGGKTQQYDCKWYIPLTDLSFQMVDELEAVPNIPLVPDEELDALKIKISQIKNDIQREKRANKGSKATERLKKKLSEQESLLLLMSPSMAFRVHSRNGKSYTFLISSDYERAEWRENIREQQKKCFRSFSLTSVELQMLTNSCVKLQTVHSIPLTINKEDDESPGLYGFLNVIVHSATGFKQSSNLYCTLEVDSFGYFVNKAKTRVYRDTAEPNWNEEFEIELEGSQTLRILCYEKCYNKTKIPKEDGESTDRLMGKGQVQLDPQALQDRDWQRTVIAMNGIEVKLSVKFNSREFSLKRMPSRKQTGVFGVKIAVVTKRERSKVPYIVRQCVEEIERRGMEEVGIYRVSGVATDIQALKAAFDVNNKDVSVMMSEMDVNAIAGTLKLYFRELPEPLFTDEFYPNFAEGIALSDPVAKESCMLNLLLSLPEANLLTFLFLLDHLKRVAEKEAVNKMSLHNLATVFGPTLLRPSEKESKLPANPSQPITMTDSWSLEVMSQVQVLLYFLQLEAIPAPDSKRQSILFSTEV
T1 sequence (Q96SW2 whole entry, looked up): as the sequence (Q96SW2 whole entry, looked up) above

Activity [1]: inactive
Activity [2]: inactive
SMILES: Cc1nc(Nc2ncc(C(=O)Nc3c(C)cccc3Cl)s2)cc(N2CCN(CCCCOc3ccc(/N=N/c4ccc(C(=O)Nc5cccc6c5CN(C5CCC(=O)N(C)C5=O)C6=O)cc4)cc3)CC2)n1 (single isomer, unassigned; (-))

Activity [3]: Active
Activity [4]: Active
SMILES: Cc1nc(Nc2ncc(C(=O)Nc3c(C)cccc3Cl)s2)cc(N2CCN(CCOc3ccc(/N=N/c4ccc(C(=O)Nc5cccc6c5CN(C5CCC(=O)NC5=O)C6=O)cc4)cc3)CC2)n1 (stereo unspecified)

Activity [5]: inactive
Activity [6]: inactive
Activity ([7]; TDE = time-dependent effect): Tde
Activity ([8]; TDE = time-dependent effect): Tde
Activity [9]: inactive
Activity [10]: inactive
SMILES: Cc1nc(Nc2ncc(C(=O)Nc3c(C)cccc3Cl)s2)cc(N2CCN(CCCCOc3ccc(/N=N\c4ccc(C(=O)Nc5cccc6c5CN(C5CCC(=O)NC5=O)C6=O)cc4)cc3)CC2)n1 (stereo unspecified)

t1/2 [13]: 10.3 h
Stability [14]: Stable
IC50 [15]: 68 nM
Activity [20]: inactive
Activity [21]: inactive
Activity [22]: inactive
Activity [23]: inactive
Activity [24]: inactive
Activity [25]: inactive
Activity [26]: Active
Activity [27]: Active
Activity [28]: Active
Activity [29]: Active
Activity [5]: > 90%
Activity [6]: > 90%
Activity [31]: inactive
Activity [32]: inactive
Activity [7]: Active
Activity [8]: Active
Activity [33]: Dose-dependent effect
Activity [34]: Dose-dependent effect
Activity [3]: Active
Activity [4]: Active
SMILES: Cc1nc(Nc2ncc(C(=O)Nc3c(C)cccc3Cl)s2)cc(N2CCN(CCCCOc3ccc(/N=N/c4ccc(C(=O)Nc5cccc6c5CN(C5CCC(=O)NC5=O)C6=O)cc4)cc3)CC2)n1 (stereo unspecified)
Drug metabolism [11]: Metabolite detected
Drug metabolism [12]: Metabolite detected
EC50 [16]: 28 nM
Activity [17]: inactive
Activity [18]: inactive
Activity [19]: inactive
Activity [30]: Non-Toxic
Drug metabolism [35]: Metabolite detected
